Activity calls are given as the source filed them. The rule behind the calls is not given here.
How the values were obtained:
[1] = system: PC-3; test: Antiproliferative activity against human PC3 cells after 72 hrs by MTT assay; format: functional, cell-based
Outline: (§1)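 Cells grown in MEM with 10% FBS. About 4×10³ cells per well, pre-incubated 24 h at 37°C in 5% CO₂. Compound added at final concentrations, then 72 h. MTT added at 5 µg/mL final for 4 h at 37°C. Tested three times; IC50 taken as the average of […] determinations.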

[2] = system: A549; test: Antiproliferative activity against human A549 cells after 72 hrs by MTT assay; format: functional, cell-based; conditions: for IC50: Homo sapiens, A549, 72 h, read-out: IC50; outline: as §1
[3] = system: HepG2; test: Antiproliferative activity against human HepG2 cells after 72 hrs by MTT assay; format: functional, cell-based
Outline: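 Cells grown in MEM with 10% FBS. About 4×10³ cells per well, pre-incubated 24 h at 37°C in 5% CO₂. Compound added at final concentrations, then 72 h. MTT added at 5 µg/mL final for 4 h at 37°C. Formazan dissolved in DMSO and read at 492 nm against 630 nm reference. Tested three times; IC50 taken as the average of […] determinations.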

[4] = system: MCF7; test: Antiproliferative activity against human MCF7 cells after 72 hrs by MTT assay; format: functional, cell-based; outline: as §1
[5] = molecular target: T1, Receptor-type tyrosine-protein kinase FLT3 (Homo sapiens, UniProt P36888); test: Inhibition of FLT3 (unknown origin)
T1 sequence (P36888 whole entry): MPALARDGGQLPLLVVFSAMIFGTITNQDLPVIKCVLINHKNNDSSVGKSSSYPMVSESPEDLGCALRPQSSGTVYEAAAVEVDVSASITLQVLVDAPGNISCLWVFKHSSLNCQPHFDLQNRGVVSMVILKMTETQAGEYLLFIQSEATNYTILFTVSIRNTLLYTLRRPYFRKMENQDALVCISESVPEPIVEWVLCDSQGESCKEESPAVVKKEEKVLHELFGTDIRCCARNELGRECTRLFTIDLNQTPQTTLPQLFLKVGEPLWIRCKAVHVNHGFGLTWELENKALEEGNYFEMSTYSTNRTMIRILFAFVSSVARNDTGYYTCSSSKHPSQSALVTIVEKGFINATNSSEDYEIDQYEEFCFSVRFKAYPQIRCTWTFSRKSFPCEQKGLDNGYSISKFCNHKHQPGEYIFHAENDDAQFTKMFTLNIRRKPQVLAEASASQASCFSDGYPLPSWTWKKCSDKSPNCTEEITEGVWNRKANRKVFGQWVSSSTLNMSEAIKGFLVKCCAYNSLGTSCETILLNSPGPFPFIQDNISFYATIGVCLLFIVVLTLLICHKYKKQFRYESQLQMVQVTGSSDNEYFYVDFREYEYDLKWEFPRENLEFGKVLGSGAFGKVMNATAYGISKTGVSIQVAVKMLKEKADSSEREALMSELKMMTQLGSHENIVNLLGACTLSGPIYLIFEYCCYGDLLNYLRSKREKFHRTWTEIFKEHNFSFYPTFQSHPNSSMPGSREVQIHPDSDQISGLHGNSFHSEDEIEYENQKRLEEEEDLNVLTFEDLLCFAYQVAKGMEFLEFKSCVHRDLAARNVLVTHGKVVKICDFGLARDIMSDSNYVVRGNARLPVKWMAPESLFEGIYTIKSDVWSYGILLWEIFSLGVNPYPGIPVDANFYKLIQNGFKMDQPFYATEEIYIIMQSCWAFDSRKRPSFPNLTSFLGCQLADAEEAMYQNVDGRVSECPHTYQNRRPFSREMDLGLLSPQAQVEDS

[6] = molecular target: Hepatocyte growth factor receptor (Homo sapiens, UniProt P08581); test: Inhibition of c-Met (unknown origin) using FAM-labeled peptide substrate after 10 mins by mobility shift assay
[7] = molecular target: Vascular endothelial growth factor receptor 2 (Homo sapiens, UniProt P35968); test: Inhibition of VEGFR2 (unknown origin)
[8] = molecular target: Epidermal growth factor receptor (Homo sapiens, UniProt P00533); test: Inhibition of EGFR (unknown origin)
[9] = system: A549; test: Cell cycle arrest in human A549 cells assessed as accumulation at sub-G1 phase at 4 uM after 12 hrs by propidium iodide staining-based flow cytometry (reference value: 0.06%); format: functional
[10] = system: A549; test: Cell cycle arrest in human A549 cells assessed as accumulation at G2/M phase at 4 uM after 12 hrs by propidium iodide staining-based flow cytometry (reference value: 23.62%); format: functional
[11] = system: A549; test: Antiproliferative activity against human A549 cells at 0.08 to 8 ug/ml by MTT assay; format: functional, cell-based; conditions: TDE = time-dependent effect
[12] = system: A549; test: Cell cycle arrest in human A549 cells assessed as accumulation at S phase at 4 uM after 12 hrs by propidium iodide staining-based flow cytometry (reference value: 48.44%); format: functional
[13] = system: A549; test: Cell cycle arrest in human A549 cells assessed as accumulation at G1 phase at 4 uM after 12 hrs by propidium iodide staining-based flow cytometry (reference value: 27.08%); format: functional
[14] = system: A549; test: Induction of apoptosis in human A549 cells assessed as change in cell morphology at 0.8 uM after 12 hrs by acridine orange staining-based fluorescence microscopic method; format: functional
Outline: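 A549 cells in MEM with 10% FBS, about 2×10⁴ per well, pre-incubated 24 h at 37°C in 5% CO₂. Given drug-free medium or 0.80 µM compound for 12 h. Stained with acridine orange in PBS at 10 µg/mL final for 10 min in the dark, washed three times with PBS, and nuclear morphology viewed by fluorescence microscopy.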

[15] = Homo sapiens, PC-3, 72 h, read-out: IC50
[16] = Homo sapiens, HepG2, 72 h, read-out: IC50
[17] = Homo sapiens, MCF7, 72 h, read-out: IC50

Chain of Epidermal growth factor receptor (P00533 whole entry): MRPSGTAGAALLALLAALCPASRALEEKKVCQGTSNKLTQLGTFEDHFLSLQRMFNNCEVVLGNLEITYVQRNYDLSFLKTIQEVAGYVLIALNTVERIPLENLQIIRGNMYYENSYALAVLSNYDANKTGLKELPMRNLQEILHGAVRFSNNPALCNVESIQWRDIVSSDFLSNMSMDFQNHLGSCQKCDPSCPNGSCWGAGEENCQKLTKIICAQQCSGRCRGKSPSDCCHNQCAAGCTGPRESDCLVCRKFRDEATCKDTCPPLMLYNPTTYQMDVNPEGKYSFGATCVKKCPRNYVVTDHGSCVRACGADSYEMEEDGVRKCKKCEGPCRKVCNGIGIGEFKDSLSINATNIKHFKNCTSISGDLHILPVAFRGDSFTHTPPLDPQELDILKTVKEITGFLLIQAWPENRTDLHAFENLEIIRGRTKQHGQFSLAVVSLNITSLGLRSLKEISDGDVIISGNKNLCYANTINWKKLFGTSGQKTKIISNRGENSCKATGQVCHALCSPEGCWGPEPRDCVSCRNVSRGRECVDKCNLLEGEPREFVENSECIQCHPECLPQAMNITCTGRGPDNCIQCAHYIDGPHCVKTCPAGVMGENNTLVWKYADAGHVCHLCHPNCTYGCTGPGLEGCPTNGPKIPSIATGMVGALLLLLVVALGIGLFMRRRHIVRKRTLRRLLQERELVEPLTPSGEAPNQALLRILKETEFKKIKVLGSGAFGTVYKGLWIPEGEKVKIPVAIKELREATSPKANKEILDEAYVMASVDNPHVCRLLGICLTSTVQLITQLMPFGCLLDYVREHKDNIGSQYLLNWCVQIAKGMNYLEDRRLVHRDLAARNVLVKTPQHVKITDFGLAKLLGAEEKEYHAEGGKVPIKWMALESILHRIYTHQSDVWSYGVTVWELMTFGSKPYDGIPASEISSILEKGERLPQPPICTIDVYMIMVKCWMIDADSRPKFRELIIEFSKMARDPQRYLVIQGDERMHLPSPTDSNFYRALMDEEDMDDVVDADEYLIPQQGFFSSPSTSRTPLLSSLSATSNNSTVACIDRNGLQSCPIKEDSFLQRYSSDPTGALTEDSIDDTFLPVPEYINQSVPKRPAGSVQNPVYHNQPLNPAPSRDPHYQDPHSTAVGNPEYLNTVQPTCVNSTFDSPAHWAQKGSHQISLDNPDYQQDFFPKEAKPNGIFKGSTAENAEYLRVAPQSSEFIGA
Chain of Hepatocyte growth factor receptor (P08581 whole entry): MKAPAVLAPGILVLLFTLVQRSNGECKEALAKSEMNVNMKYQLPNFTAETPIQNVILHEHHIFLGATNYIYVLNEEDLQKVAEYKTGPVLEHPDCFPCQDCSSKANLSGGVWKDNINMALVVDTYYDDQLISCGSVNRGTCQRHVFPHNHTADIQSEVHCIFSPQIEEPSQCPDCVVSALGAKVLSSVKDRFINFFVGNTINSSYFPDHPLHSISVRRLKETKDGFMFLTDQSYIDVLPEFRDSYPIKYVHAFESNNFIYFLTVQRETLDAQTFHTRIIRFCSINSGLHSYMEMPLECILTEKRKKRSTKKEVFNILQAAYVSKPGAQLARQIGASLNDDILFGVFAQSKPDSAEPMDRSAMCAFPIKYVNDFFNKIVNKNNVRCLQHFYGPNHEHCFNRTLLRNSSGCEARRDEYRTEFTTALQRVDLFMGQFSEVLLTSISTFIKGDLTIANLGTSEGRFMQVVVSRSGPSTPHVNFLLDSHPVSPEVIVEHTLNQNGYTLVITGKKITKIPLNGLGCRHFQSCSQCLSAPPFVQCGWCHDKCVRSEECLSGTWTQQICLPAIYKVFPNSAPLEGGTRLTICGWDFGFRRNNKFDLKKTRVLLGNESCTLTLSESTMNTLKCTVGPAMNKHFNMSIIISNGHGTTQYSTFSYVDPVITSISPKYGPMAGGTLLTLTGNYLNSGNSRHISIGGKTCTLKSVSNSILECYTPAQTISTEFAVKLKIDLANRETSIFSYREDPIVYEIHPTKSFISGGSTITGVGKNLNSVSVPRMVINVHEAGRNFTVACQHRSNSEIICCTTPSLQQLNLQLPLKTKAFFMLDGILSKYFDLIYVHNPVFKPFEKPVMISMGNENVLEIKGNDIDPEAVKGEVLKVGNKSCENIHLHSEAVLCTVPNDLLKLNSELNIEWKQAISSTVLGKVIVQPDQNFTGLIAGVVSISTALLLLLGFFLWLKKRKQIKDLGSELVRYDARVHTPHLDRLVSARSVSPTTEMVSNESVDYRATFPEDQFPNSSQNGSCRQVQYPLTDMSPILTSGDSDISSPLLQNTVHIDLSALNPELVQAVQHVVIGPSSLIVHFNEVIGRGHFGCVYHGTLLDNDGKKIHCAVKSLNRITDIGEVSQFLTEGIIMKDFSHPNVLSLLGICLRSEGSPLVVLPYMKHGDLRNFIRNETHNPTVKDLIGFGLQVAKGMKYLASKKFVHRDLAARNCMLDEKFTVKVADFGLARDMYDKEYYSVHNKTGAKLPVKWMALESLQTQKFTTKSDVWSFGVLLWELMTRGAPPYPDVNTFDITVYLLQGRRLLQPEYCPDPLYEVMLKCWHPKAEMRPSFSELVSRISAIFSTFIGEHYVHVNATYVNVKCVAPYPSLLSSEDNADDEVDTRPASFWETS
Chain of Vascular endothelial growth factor receptor 2 (P35968 whole entry): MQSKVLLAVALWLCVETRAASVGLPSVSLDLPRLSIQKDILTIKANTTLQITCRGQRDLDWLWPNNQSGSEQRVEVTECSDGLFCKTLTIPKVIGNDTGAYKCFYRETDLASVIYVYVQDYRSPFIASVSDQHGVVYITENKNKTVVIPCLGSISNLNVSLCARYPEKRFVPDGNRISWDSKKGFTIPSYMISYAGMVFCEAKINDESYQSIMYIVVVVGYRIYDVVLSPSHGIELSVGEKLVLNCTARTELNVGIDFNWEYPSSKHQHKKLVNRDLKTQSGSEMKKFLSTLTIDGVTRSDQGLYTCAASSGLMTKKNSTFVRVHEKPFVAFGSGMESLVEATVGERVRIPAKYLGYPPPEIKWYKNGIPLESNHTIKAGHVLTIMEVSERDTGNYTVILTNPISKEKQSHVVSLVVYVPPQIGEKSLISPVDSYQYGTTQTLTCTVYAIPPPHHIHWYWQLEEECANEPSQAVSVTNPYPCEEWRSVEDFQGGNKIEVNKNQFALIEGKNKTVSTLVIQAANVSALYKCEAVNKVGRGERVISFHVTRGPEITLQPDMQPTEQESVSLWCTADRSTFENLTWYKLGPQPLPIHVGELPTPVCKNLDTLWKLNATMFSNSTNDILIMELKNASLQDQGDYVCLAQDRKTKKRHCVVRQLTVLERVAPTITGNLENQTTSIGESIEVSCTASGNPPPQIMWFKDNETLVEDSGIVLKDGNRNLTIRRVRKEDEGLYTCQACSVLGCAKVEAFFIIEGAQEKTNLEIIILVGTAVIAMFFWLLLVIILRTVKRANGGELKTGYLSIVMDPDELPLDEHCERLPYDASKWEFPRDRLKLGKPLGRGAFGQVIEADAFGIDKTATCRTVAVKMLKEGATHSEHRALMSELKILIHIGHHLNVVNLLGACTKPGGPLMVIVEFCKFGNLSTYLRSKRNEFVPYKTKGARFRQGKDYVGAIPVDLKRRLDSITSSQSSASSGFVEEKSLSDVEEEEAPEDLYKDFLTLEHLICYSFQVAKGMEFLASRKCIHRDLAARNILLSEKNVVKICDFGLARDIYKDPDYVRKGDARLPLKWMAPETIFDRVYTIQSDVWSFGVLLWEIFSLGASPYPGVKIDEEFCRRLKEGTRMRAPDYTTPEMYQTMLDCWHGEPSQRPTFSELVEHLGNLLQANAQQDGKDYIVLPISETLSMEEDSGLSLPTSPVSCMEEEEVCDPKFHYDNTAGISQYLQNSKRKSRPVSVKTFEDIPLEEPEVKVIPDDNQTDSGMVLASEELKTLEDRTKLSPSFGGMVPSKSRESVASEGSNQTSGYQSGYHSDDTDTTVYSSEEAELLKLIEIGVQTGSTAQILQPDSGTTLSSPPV

Row | Compound | IC50 [1, 15] [µM] | IC50 [2] [nM] | IC50 [3, 16] [nM] | IC50 [4, 17] [µM] | further results
1 | O=C(N/N=C/c1ccc([N+](=O)[O-])cc1)Nc1ccc(Oc2ccnc3[nH]ccc23)cc1 | 28.1 | 2100 | 4620 | 15.6 | 
2 | O=C(N/N=C/c1ccc(F)cc1Cl)Nc1ccc(Oc2ccnc3[nH]ccc23)c(F)c1 | 0.003 | 10 | 1110 | 7.61 | 
3 | O=C(N/N=C/c1ccc(O)cc1)Nc1ccc(Oc2ccnc3[nH]ccc23)c(F)c1 | 2.78 | 3760 | 1950 |  | IC50 ([4]; mcf7): Not Active
4 | O=C(N/N=C/c1ccc(F)cc1)Nc1ccc(Oc2ccnc3[nH]ccc23)cc1 | 7.49 | 1430 | 3430 | 3.72 | 
5 | O=C(N/N=C/c1ccc(O)cc1O)Nc1ccc(Oc2ccnc3[nH]ccc23)c(F)c1 | 13 | 5840 | 4550 | 48 | 
6 | O=C(N/N=C/c1ccc(F)cc1)Nc1ccc(Oc2ccnc3[nH]ccc23)c(F)c1 | 2.33 | 680 | 3880 | 0.8 | 
7 | COc1cc(/C=N/NC(=O)Nc2ccc(Oc3ccnc4[nH]ccc34)c(F)c2)cc(OC)c1OC |  | 34100 |  | 21.9 | IC50 ([1]; pc-3): Not Active; IC50 ([3]; hepg2): Not Active
8 | CC(C)(C)c1cc(/C=N/NC(=O)Nc2ccc(Oc3ccnc4[nH]ccc34)c(F)c2)cc(C(C)(C)C)c1O | 10.4 | 13600 | 7220 | 0.84 | 
9 | O=C(N/N=C/c1cccn1CCCN1CCCCC1)Nc1ccc(Oc2ccnc3[nH]ccc23)c(F)c1 | 2.84 | 2850 | 2840 | 4.84 | 
10 | O=C(N/N=C/c1cccc(Br)c1)Nc1ccc(Oc2ccnc3[nH]ccc23)c(F)c1 | 4.02 | 2220 | 660 | 0.049 | 
11 | O=C(N/N=C/c1cccn1CCCN1CCCC1)Nc1ccc(Oc2ccnc3[nH]ccc23)c(F)c1 | 3.58 | 2010 | 3500 | 4.58 | 
12 | CN1CCN(CCCn2cccc2/C=N/NC(=O)Nc2ccc(Oc3ccnc4[nH]ccc34)c(F)c2)CC1 | 2.19 | 2200 | 2740 | 3.74 | 
13 | O=C(N/N=C/c1ccc(O)c(Br)c1)Nc1ccc(Oc2ccnc3[nH]ccc23)c(F)c1 | 28.6 | 9250 | 1360 | 8.23 | 
14 | O=C(N/N=C/c1ccc(O)cc1)Nc1ccc(Oc2ccnc3[nH]ccc23)cc1 | 4.92 | 1910 | 32200 | 5.8 | 
15 | O=C(N/N=C/c1ccc(Br)cc1)Nc1ccc(Oc2ccnc3[nH]ccc23)cc1 |  | 640 | 1000 |  | IC50 ([1]; pc-3): Not Active; IC50 ([4]; mcf7): Not Active
16 | O=C(N/N=C/c1cccn1CCCN1CCCC1)Nc1ccc(Oc2ccnc3[nH]ccc23)cc1 | 4.29 | 1300 | 1420 | 4.53 | IC50 [5]: 3.8 µM; IC50 [6]: 907 nM; IC50 [7]: 14.4 µM; IC50 [8]: 45 µM
17 | COc1ccc(/C=N/NC(=O)Nc2ccc(Oc3ccnc4[nH]ccc34)c(F)c2)cc1 | 6.73 | 3980 | 1770 | 5.75 | 
18 | COc1ccc(/C=N/NC(=O)Nc2ccc(Oc3ccnc4[nH]ccc34)c(F)c2)c(OC)c1OC | 8.97 | 1450 | 2990 | 0.134 | 
19 | O=C(N/N=C/c1cccc([N+](=O)[O-])c1)Nc1ccc(Oc2ccnc3[nH]ccc23)c(F)c1 | 5.14 | 3640 | 5180 |  | IC50 ([4]; mcf7): Not Active
20 | O=C(N/N=C/c1ccc(Cl)c(Cl)c1)Nc1ccc(Oc2ccnc3[nH]ccc23)c(F)c1 | 14.1 | 2650 | 3700 | 0.998 | 
21 | O=C(N/N=C/c1cc(Br)c(O)c(Br)c1)Nc1ccc(Oc2ccnc3[nH]ccc23)c(F)c1 |  | 16200 | 6520 |  | IC50 ([1]; pc-3): Not Active; IC50 ([4]; mcf7): Not Active
22 | O=C(N/N=C/c1ccc(Br)cc1)Nc1ccc(Oc2ccnc3[nH]ccc23)c(F)c1 | 0.92 | 820 | 1000 | 0.93 | Activity [1]: Dose-dependent effect; Activity [9]: 0.01%; Activity [2]: Dose-dependent effect; Activity [10]: 79.86%; Activity [3]: Dose-dependent effect; Activity [11]: Tde; Activity [12]: 7.08%; Activity [13]: 10.67%; IC50 [5]: 2.6 µM; Activity [4]: Dose-dependent effect; IC50 [6]: 506 nM; IC50 [7]: 8.9 µM; IC50 [8]: > 100 µM; Activity [14]: Active
23 | CCN(CC)CCCn1cccc1/C=N/NC(=O)Nc1ccc(Oc2ccnc3[nH]ccc23)c(F)c1 | 2.95 | 1210 | 2140 | 3.39 | 
24 | O=C(N/N=C/c1cccn1CCCN1CCCCC1)Nc1ccc(Oc2ccnc3[nH]ccc23)cc1 | 3.58 | 1560 | 3690 | 4.69 | 
